ChEMBL document CHEMBL1132219, “Synthesis of novel phenserine-based-selective inhibitors of butyrylcholinesterase for Alzheimer's disease” (J Med Chem, 1999)

Columns and labels:
Acetylcholinesterase = Acetylcholinesterase (Homo sapiens, UniProt P22303); assay: Ability to inhibit acetylcholinesterase (AChE), freshly prepared from human erythrocytes
How it was run: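 AChE from freshly collected blood: erythrocytes washed five times in isotonic saline, lysed in 9 volumes of 0.1 M Na3PO4 pH 7.4 with 0.5% Triton-X, diluted to final 1:200. Compounds preincubated with enzyme 30 min at room temperature, then with substrate and DTNB 25 min at 37 °C, pH 8.0. Final range 0.3 nM–[…] in half-log steps. IC50 from logit-activity versus log concentration. Four runs.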

Cholinesterase = Cholinesterase (Homo sapiens, UniProt P06276); assay: Ability to inhibit butyrylcholinesterase (BChE), freshly prepared from human plasma; type: cell-free
Chain of Cholinesterase (P06276 whole entry): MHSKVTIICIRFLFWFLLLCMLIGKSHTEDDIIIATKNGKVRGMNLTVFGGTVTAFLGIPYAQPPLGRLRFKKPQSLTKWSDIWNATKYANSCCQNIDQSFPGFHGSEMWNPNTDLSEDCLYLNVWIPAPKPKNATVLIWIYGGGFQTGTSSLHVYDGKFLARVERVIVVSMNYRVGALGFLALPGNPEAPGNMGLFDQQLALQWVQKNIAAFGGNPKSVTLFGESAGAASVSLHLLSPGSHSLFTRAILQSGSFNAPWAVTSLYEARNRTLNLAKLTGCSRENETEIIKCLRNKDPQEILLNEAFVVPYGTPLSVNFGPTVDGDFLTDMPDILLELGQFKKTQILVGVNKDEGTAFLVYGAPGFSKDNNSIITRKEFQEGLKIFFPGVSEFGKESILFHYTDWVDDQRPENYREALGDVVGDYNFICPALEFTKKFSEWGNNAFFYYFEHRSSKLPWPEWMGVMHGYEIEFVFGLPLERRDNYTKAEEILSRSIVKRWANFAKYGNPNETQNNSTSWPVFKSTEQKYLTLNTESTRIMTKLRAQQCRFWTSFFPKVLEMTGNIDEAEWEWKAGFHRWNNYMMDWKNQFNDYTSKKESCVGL

[1] = molecular target: T1, Cholinesterases; ACHE & BCHE (Homo sapiens) (UniProt P06276+P22303); assay: BChE selectivity = IC50(AChE) / IC50(BChE).; type: protein assay
T1 sequence (P06276 whole entry, looked up): as the sequence (P06276 whole entry) above
T1 sequence (P22303 whole entry, looked up): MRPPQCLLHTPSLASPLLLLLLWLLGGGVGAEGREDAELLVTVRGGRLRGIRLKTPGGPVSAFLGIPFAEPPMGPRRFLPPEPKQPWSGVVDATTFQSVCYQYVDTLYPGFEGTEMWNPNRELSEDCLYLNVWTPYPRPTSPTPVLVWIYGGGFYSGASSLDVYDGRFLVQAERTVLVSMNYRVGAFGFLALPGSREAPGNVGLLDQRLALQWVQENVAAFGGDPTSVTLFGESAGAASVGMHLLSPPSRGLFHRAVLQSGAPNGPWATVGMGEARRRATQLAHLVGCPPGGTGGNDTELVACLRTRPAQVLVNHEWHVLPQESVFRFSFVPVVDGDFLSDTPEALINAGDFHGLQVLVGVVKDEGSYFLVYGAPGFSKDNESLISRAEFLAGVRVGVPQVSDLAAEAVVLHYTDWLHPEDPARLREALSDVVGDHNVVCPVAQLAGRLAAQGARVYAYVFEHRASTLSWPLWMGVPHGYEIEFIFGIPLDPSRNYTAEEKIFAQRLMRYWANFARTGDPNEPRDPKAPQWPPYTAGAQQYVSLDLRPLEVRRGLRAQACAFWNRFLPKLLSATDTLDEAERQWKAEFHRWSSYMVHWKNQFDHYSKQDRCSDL

[2] = molecular target: T1, Cholinesterases; ACHE & BCHE (Homo sapiens); assay: AChE selectivity = IC50(BChE) / IC50(AChE).; type: protein assay

Chain of Acetylcholinesterase (P22303 whole entry): as the sequence (P22303 whole entry, looked up) above

Row | Compound | IC50 (Acetylcholinesterase) | IC50 (Cholinesterase) | Selectivity [1] | Selectivity [2]
1 | CC(C)c1ccc(NC(=O)Oc2ccc3c(c2)[C@]2(C)CCN(C)C2N3Cc2ccccc2)cc1 (some centres not stated) | 13000 nM | 85 nM | 152 | –
2 | CC(C)c1ccc(NC(=O)Oc2ccc3c(c2)[C@]2(C)CCN(C)C2N3)cc1 (some centres not stated) | 2020 nM | 78 nM | 26 | –
3 | Cc1ccccc1NC(=O)Oc1ccc2c(c1)[C@]1(C)CCN(Cc3ccccc3)C1N2Cc1ccccc1 (some centres not stated) | 1760 nM | 641 nM | 3 | –
4 | Cc1ccccc1NC(=O)Oc1ccc2c(c1)[C@]1(C)CCN(CCc3ccccc3)C1N2C (some centres not stated) | 550 nM | 1790 nM | – | 3
5 | Cc1ccccc1NC(=O)Oc1ccc2c(c1)[C@]1(C)CCNC1N2C (some centres not stated) | 17 nM | 2170 nM | – | 127
6 | CC(C)c1ccc(NC(=O)Oc2ccc3c(c2)[C@]2(C)CCN(CCc4ccccc4)C2N3C)cc1 (some centres not stated) | > 30000 nM | 6 nM | – | –
7 | Cc1ccccc1NC(=O)Oc1ccc2c(c1)[C@]1(C)CCN(C)C1N2Cc1ccccc1 (some centres not stated) | 100 nM | 600 nM | – | 6
8 | Cc1ccccc1NC(=O)Oc1ccc2c(c1)[C@]1(C)CCN(C)C1N2 (some centres not stated) | 40 nM | 1430 nM | – | 36
9 | Cc1ccccc1NC(=O)Oc1ccc2c(c1)[C@]1(C)CCNC1N2 (some centres not stated) | 285 nM | 396 nM | – | 1
10 | CC(C)c1ccc(NC(=O)Oc2ccc3c(c2)[C@]2(C)CCNC2N3)cc1 (some centres not stated) | 110 nM | 1 nM | 110 | –
11 | CN1CC[C@@]2(C)c3cc(OC(=O)Nc4ccccc4)ccc3N(C)C12 (some centres not stated) | – | – | – | 65
12 | CC(C)c1ccc(NC(=O)Oc2ccc3c(c2)[C@]2(C)CCN(Cc4ccccc4)C2N3Cc2ccccc2)cc1 (some centres not stated) | > 30000 nM | 132 nM | > 227 | –
13 | Cc1ccccc1NC(=O)Oc1ccc2c(c1)[C@]1(C)CCN(C)C1N2C (some centres not stated) | 10.3 nM | – | – | –
14 | CC(C)c1ccc(NC(=O)Oc2ccc3c(c2)[C@]2(C)CCNC2N3C)cc1 (some centres not stated) | 324 nM | 8.3 nM | 39 | –
